Test [1] is described as follows: Inhibition of Staphylococcus aureus TrmD using S-[methyl-3H] adenosyl-L-methionine as substrate assessed as leucine-tRNA methylation after 1 hr by scintillation proximity assay. Summed up: (§1)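 Radiometric SPA: TrmD in 50 mM HEPES pH 7.5 with 5 mM MgCl2 (E. coli and K. pneumoniae 10 nM, S. aureus 10 nM, P. aeruginosa 5 nM, H. influenzae 4 nM in enzyme reagent), mixed 1:1 with a reagent of 0.05 μM [3H]SAM, 2 μM unlabelled SAM and 2 μM synthetic E. coli leucine-tRNA. Compounds are 2-fold serial DMSO dilutions. Incubation is 1 h at room temperature.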

Test [2] in a line: Inhibition of Escherichia coli TrmD using S-[methyl-3H] adenosyl-L-methionine as substrate assessed as leucine-tRNA methylation after 1 hr by scintillation proximity assay. The method, boiled down: as §1
Background: In a scintillation proximity assay essentially only radioactivity close to the scintillant gives light.

Test [3] is described as follows: Inhibition of Haemophilus influenzae TrmD using S-[methyl-3H] adenosyl-L-methionine as substrate assessed as leucine-tRNA methylation after 1 hr by scintillation proximity assay. The method, boiled down:
as §1

pIC50: −log10 of the molar value.

In general, pIC50 refers to the IC50 on a negative log10 scale, so that one unit is a factor of ten. In the case of `CN(Cc1ccccc1)C(=O)c1csc2nc[nH]c(=O)c12`, the negative-log IC50 (pIC50) in test [1], in test [2] and in test [3] was less than 3.70 throughout.
Consider `O=C(NCc1ccccn1)c1csc2nc[nH]c(=O)c12`, for which the negative-log IC50 (pIC50) in test [1] was less than 3.70; in test [2], 3.86; in test [3], 5.10.
The matching figures for `O=C(NCc1ccncc1)c1csc2nc[nH]c(=O)c12`: 4.14, 4.72 and 5.09.
Consider `CCCNCc1ccc(CNC(=O)c2csc3nc[nH]c(=O)c23)cc1`, for which the negative logarithm of the IC50 (pIC50) is 5.18 in test [1], 6.00 in test [2] and 6.00 in test [3].
Take `O=c1[nH]cnc2[nH]cc(-c3ccccc3)c12`: the pIC50 was 5.64 in test [1], 4.01 in test [2] and 4.77 in test [3].
Regarding `Cc1ccc(-c2csc3ncnc(O)c23)cc1`, the negative logarithm of the IC50 (pIC50) is 4.21 in test [1], 5.16 in test [2] and 5.77 in test [3].
On the same counts, the results for `O=C(NCc1cccnc1)c1csc2nc[nH]c(=O)c12` are 4.14, 4.96 and 5.44.
On to `COCCNCc1ccc(CNC(=O)c2csc3nc[nH]c(=O)c23)cc1`, for which the negative-log IC50 (pIC50) in test [1] was 4.92; in test [2], 5.89; in test [3], 5.77.
Take `NC(=O)c1ccc(CNC(=O)c2csc3nc[nH]c(=O)c23)cc1`: the pIC50 in test [1] was 4.60; in test [2], 5.33; in test [3], 5.15.
Consider `O=C(NCc1ccc(-c2ccccc2)cc1)c1csc2nc[nH]c(=O)c12`, for which the negative logarithm of the IC50 (pIC50) is 3.98 in test [1], 4.48 in test [2] and 4.19 in test [3].
Consider `NCC1CCC(CNC(=O)c2csc3nc[nH]c(=O)c23)CC1` (stereo unspecified), for which the pIC50 in test [1] is 4.92; in test [2], 5.31; in test [3] it was 5.74.
Take `CN(C)Cc1ccc(CNC(=O)c2csc3nc[nH]c(=O)c23)cc1`: the negative-log IC50 (pIC50) is 4.57 in test [1], 5.74 in test [2] and 5.92 in test [3].
Turning to `N=C(N)c1ccc(CNC(=O)c2csc3nc[nH]c(=O)c23)cc1`, the negative-log IC50 (pIC50) is 5.26 in test [1], 6.05 in test [2] and 5.96 in test [3].
Regarding `C[C@H](NC(=O)c1csc2nc[nH]c(=O)c12)c1ccccc1`, the pIC50 in test [1], in test [2] and in test [3] was less than 3.70 each time.
For the compound `O=c1[nH]cnc2scc(C3CCNC3)c12` (stereo unspecified), the pIC50 in test [1], in test [2] and in test [3] was less than 3.70 throughout.
In the case of `O=c1[nH]cnc2ccc(-c3ccccc3)cc12`, the negative-log IC50 (pIC50) was less than 3.70 in test [1] and 4.96 in test [3].
As for `O=C(NCc1ccccc1)c1csc2nc[nH]c(=O)c12`, the negative logarithm of the IC50 (pIC50) in test [1] is 4.19; in test [2], 5.19; in test [3], 5.59.
Turning to `Cn1cc(-c2csc3nc[nH]c(=O)c23)cn1`, the values for the negative logarithm of the IC50 (pIC50) in test [1], in test [2] and in test [3] were 4.47, 5.68 and 6.17, respectively.
For `O=c1[nH]cnc2[nH]nc(-c3ccccc3)c12`, the results for the negative logarithm of the IC50 (pIC50) in test [1], in test [2] and in test [3] were 5.85, less than 3.70 and 4.52, respectively.
With `C[C@@H](NC(=O)c1csc2nc[nH]c(=O)c12)c1ccccc1`, the pIC50 in test [1] is less than 3.70; in test [2] it was 3.91; in test [3] it was 4.31.
On the same counts, the results for `O=c1[nH]cnc2sccc12` are 2.87, 3.92 and 3.84.
For `O=C(NCc1ccc(CO)cc1)c1csc2nc[nH]c(=O)c12`, the negative-log IC50 (pIC50) is 4.42 in test [1], 5.23 in test [2] and 5.00 in test [3].
Take `O=C(NCc1ccc(CNCCO)cc1)c1csc2nc[nH]c(=O)c12`: the negative-log IC50 (pIC50) was 5.74 in test [1], 6.05 in test [2] and 5.92 in test [3].
The matching figures for `O=C(NCc1ccc(CN2CCCC2)cc1)c1csc2nc[nH]c(=O)c12`: 5.33, 6.17 and 5.96.
